Data taken from ChEMBL document CHEMBL1148841, “Synthesis, structural revision, and antioxidant activities of antimutagenic homoisoflavonoids from Hoffmanosseggia intricata” (Bioorg Med Chem Lett, 2007).

Legend:
[1] = test system: Radical scavenging activity; assay: Antioxidant activity assessed as DPPH free radical scavenging activity; type: functional
Method in brief: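 Scavenging measured as reduction of the coloured DPPH (1,1-diphenyl-2-picrylhydrazyl) radical in methanolic solution; activity given as IC50.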

[2] = Antioxidant activity assessed as superoxide scavenging activity by NBT reduction assay; type: functional
Method in brief: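 Superoxide radicals produced in vitro by a non-enzymatic system; scavenging followed by nitro blue tetrazolium photoreduction, read spectrophotometrically at 560 nm; activity given as the concentration giving 50% inhibition (IC50).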

SMILES	IC50 [1] [µM]	IC50 [2] [µM]
O=C1/C(=C/c2ccc(O)c(O)c2)COc2c1ccc(O)c2O	4.5	8.5
O=C1/C(=C/c2ccc(O)cc2)COc2c1ccc(O)c2O	8.3	26.5
O=C1O[C@H]([C@@H](O)CO)C(O)=C1O [ASCORBIC ACID]	25.1	852
COc1ccc(O)c(C(C)(C)C)c1.COc1ccc(O)cc1C(C)(C)C [BUTYLATED HYDROXYANISOLE]	34	966
COc1ccc(/C=C2\COc3c(ccc(O)c3O)C2=O)cc1 [INTRICATINOL]	10.1	30.1
COc1ccc(/C=C2\COc3c(ccc(OC)c3O)C2=O)cc1 [INTRICATIN]	> 200	> 200
